# Results taken from ChEMBL document CHEMBL1145082 (J Med Chem, 2003).
# Assays:
# [1] = molecular target: RAF proto-oncogene serine/threonine-protein kinase (Homo sapiens) (UniProt P04049); experiment: Inhibition of human RAF proto-oncogene serine/threonine-protein kinase (c-RAF) at 10 uM; parameters: scale not given: the % may be the effect or the level left
# Method in brief: (§1)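 Outsourced selectivity panel. Each kinase phosphorylated its own peptide or protein substrate in the presence of 10 µM compound and 10 µM ATP, within the linear time range. Activity given as mean percent of control incubations from duplicate determinations.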
# [2] = molecular target: AMP-activated protein kinase, AMPK (Homo sapiens) (UniProt P54646+O43741+P54619+Q9UGJ0+Q9Y478+Q13131+Q9UGI9); experiment: Inhibition of rat liver AMP-activated Protein Kinase at 10 uM; parameters: scale not given: the % may be the effect or the level left; settings: target entry is the homologue from another species
# Method in brief: (§2)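 Upstate kinase selectivity panel: each kinase phosphorylated its peptide or protein substrate with 10 µM compound present and 10 µM ATP. Reactions were linear with time. Activity is reported as the mean percentage of control incubations, from duplicate determinations.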
# [3] = Increased glycogen synthase activity in HEK293 cells; assay type: functional, cell-based; settings: Homo sapiens
# Method in brief: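 HEK293 cells starved of serum and glucose for 3 h, then exposed to compound or vehicle for 90 min at 37 °C. Cells lysed by three freeze–thaw cycles and lysates clarified. GS activity read as 14C-UDP-glucose incorporation into glycogen, with and without glucose 6-phosphate. EC50 from 6–10 concentrations; ≥3 experiments in duplicate; mean ± SEM.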
# [4] = molecular target: CDK3/cyclin E (Homo sapiens) (UniProt P24864+O96020+Q00526); experiment: Inhibition of cyclin-dependent kinase 3-cyclin E at 10 uM; assay type: protein-complex assay; parameters: scale not given: the % may be the effect or the level left; method in brief: as §1
# [5] = molecular target: Serine/threonine-protein kinase Chk1 (Homo sapiens) (UniProt O14757); experiment: Inhibition of human Serine/threonine-protein kinase Chk1 at 10 uM; parameters: scale not given: the % may be the effect or the level left; method in brief: as §2
# [6] = molecular target: Insulin-like growth factor 1 receptor (Homo sapiens) (UniProt P08069); experiment: Inhibition of Type 1 insulin like growth factor receptor at 10 uM; parameters: scale not given: the % may be the effect or the level left; method in brief: as §1
# [7] = molecular target: Protein kinase C beta type (Homo sapiens, UniProt P05771); experiment: Inhibition of Protein kinase C beta 2
# Method in brief: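 Recombinant human PKCα, PKCγ or PKCβII (5–10 mU) phosphorylating histone H1 (0.1 mg/mL) with 33P-ATP, total ATP 10 µM. Buffer 50 mM Hepes pH 7.4 with Triton X-100, CaCl2, Mg acetate, phosphatidylserine and diacylglycerol. Run 40 min at room temperature, stopped with phosphoric acid, then P30 filter counting.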
# [8] = molecular target: Inhibitor of nuclear factor kappa-B kinase subunit alpha (Homo sapiens) (UniProt O15111); experiment: Inhibition of I kappa-B kinase alpha (IKK) at 10 uM; parameters: scale not given: the % may be the effect or the level left; method in brief: as §1
# Sequence of Inhibitor of nuclear factor kappa-B kinase subunit alpha (Homo sapiens) (O15111 whole entry): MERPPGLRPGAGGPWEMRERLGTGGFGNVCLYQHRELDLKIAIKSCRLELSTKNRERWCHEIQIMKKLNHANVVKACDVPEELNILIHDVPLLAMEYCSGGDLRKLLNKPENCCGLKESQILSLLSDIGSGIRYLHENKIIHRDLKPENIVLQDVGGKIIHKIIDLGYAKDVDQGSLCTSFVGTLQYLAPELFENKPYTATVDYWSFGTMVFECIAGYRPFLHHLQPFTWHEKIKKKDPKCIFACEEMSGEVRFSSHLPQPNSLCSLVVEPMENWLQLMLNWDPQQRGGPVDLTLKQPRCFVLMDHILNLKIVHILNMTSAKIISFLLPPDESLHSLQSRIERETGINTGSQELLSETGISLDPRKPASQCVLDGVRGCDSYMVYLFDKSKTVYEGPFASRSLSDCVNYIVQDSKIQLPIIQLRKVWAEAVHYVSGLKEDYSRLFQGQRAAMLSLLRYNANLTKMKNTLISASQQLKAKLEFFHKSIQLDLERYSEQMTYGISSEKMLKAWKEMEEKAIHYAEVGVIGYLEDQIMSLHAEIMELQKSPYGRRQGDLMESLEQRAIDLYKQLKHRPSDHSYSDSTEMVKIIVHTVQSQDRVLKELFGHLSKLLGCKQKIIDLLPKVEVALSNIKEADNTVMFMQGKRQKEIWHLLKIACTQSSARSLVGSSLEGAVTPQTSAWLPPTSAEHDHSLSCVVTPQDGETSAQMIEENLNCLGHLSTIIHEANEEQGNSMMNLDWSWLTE
# [9] = Inhibition of Vascular endothelial growth factor receptor 2; parameters: species or system Homo sapiens
# Method in brief: (§3)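 Reaction started with 30–150 ng kinase, run 1 h at 30 °C. Peptides captured on streptavidin plates and counted. IC50 from 6–10 concentrations; ≥3 experiments in duplicate; ± SEM.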
# [10] = molecular target: Cyclin-dependent kinase 7/ cyclin H (Homo sapiens) (UniProt P51946+P50613); experiment: Inhibition of cyclin-dependent kinase 7-cyclin H at 10 uM; assay type: protein-complex assay; parameters: scale not given: the % may be the effect or the level left; method in brief: as §1
# [11] = molecular target: CDK6/cyclin D3 (Homo sapiens) (UniProt P30281+Q00534); experiment: Inhibition of Cyclin-dependent kinase 6-cyclin D3 at 10 uM; assay type: protein-complex assay; parameters: scale not given: the % may be the effect or the level left; method in brief: as §1
# [12] = molecular target: Dual specificity mitogen-activated protein kinase kinase 4 (Mus musculus) (UniProt P47809); experiment: Inhibition of mouse Mitogen activated protein kinase kinase 4 at 10 uM; parameters: scale not given: the % may be the effect or the level left; method in brief: as §2
# Sequence of Dual specificity mitogen-activated protein kinase kinase 4 (Mus musculus) (P47809 whole entry): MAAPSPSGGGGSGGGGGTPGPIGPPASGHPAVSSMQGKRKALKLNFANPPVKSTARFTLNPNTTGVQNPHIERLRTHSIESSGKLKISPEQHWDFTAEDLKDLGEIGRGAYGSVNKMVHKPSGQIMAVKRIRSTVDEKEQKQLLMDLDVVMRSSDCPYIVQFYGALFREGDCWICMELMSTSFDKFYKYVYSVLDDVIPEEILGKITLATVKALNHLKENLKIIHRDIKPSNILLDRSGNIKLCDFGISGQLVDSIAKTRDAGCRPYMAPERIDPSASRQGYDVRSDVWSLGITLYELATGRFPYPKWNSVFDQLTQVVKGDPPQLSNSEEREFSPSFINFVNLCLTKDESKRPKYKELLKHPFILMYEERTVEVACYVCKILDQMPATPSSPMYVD
# [13] = molecular target: 3-phosphoinositide-dependent protein kinase 1 (Homo sapiens) (UniProt O15530); experiment: Inhibition of human 3-phosphoinositide-dependent protein kinase 1 at 10 uM; parameters: scale not given: the % may be the effect or the level left; method in brief: as §1
# [14] = molecular target: Ribosomal protein S6 kinase alpha-5 (Homo sapiens) (UniProt O75582); experiment: Inhibition of human MSK-1 kinase at 10 uM; parameters: scale not given: the % may be the effect or the level left; method in brief: as §1
# [15] = molecular target: Tyrosine-protein kinase Lyn (Homo sapiens) (UniProt P07948); experiment: Inhibition of Protein tyrosine kinase Lyn at 10 uM; parameters: scale not given: the % may be the effect or the level left; method in brief: as §1
# Sequence of Tyrosine-protein kinase Lyn (Homo sapiens) (P07948 2-512 limits assumed): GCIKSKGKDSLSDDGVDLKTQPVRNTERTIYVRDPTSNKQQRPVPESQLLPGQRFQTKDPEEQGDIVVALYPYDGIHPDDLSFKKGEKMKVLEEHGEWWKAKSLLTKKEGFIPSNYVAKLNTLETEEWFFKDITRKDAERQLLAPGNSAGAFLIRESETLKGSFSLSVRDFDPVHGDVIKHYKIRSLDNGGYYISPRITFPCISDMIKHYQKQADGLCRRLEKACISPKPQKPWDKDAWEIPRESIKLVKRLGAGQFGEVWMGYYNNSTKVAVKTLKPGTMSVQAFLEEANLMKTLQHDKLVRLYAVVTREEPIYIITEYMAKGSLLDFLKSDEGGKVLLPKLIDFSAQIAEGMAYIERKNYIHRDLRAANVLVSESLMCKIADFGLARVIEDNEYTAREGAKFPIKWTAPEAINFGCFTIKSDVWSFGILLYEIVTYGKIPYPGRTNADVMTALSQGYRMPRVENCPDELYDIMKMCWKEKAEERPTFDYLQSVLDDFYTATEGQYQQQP
# [16] = molecular target: Cyclin-dependent kinase 5/CDK5 activator 1 (Homo sapiens) (UniProt Q00535+Q15078); experiment: Inhibition of Cyclin-dependent kinase 5-p35nck5a at 10 uM; assay type: protein-complex assay; parameters: scale not given: the % may be the effect or the level left; method in brief: as §1
# [17] = molecular target: Tyrosine-protein kinase SYK (Homo sapiens) (UniProt P43405); experiment: Inhibition of Syk protein tyrosine kinase at 10 uM; parameters: scale not given: the % may be the effect or the level left; method in brief: as §1
# Saccharomyces cerevisiae = experiment: Inhibition of yeast Casein kinase I at 10 uM; parameters: scale not given: the % may be the effect or the level left; method in brief: as §2
# [18] = molecular target: Tyrosine-protein kinase Fyn (Homo sapiens) (UniProt P06241); experiment: Inhibition of human Fyn tyrosine kinase at 10 uM; parameters: scale not given: the % may be the effect or the level left; method in brief: as §1
# [19] = molecular target: Calcium/calmodulin-dependent protein kinase type IV (Homo sapiens) (UniProt Q16566); experiment: Inhibition of Calcium/calmodulin-dependent protein kinase type IV at 10 uM; parameters: scale not given: the % may be the effect or the level left; method in brief: as §1
# [20] = molecular target: Mitogen-activated protein kinase 9 (Homo sapiens) (UniProt P45984); experiment: Inhibition of human c-Jun N-terminal kinase 2-alpha 2 at 10 uM; parameters: scale not given: the % may be the effect or the level left; method in brief: as §2
# Sequence of Mitogen-activated protein kinase 9 (Homo sapiens) (P45984 whole entry, looked up): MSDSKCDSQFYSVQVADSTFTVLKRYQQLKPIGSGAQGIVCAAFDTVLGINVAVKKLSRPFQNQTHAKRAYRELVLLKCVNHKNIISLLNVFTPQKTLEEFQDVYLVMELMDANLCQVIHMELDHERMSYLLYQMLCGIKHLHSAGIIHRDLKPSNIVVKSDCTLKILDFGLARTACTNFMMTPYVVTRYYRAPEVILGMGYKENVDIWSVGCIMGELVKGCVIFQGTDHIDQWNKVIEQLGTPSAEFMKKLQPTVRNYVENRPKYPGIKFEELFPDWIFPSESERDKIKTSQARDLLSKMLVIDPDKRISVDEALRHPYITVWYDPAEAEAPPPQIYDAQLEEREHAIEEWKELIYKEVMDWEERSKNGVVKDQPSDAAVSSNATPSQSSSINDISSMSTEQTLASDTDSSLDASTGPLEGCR
# [21] = molecular target: Cyclin-dependent kinase 2/cyclin E (Homo sapiens) (UniProt P24864+P24941+O96020); experiment: Inhibition of Cyclin-dependent kinase 2-cyclin E at 10 uM; assay type: protein-complex assay; parameters: scale not given: the % may be the effect or the level left; method in brief: as §1
# Bos taurus = organism: Bos taurus; experiment: Inhibition of bovine Protein kinase A at 10 uM; parameters: scale not given: the % may be the effect or the level left; method in brief: as §1
# [22] = molecular target: RAC-alpha serine/threonine-protein kinase (Homo sapiens) (UniProt P31749); experiment: Inhibition of human Protein kinase B alpha at 10 uM; parameters: scale not given: the % may be the effect or the level left; method in brief: as §1
# Sequence of RAC-alpha serine/threonine-protein kinase (Homo sapiens) (P31749 whole entry): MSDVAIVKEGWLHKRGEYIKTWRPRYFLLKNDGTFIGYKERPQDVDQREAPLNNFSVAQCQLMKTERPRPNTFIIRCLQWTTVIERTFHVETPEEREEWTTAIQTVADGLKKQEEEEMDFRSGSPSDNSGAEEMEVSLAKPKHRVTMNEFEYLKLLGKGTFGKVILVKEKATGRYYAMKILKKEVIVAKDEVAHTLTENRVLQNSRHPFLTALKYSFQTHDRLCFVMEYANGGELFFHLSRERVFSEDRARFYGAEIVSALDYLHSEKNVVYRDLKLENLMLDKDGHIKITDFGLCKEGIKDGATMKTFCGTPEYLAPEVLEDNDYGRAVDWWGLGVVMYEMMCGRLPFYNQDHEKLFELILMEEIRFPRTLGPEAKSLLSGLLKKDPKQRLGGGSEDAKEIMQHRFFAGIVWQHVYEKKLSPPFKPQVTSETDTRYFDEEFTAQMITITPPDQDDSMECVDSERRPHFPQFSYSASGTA
# [23] = molecular target: Cyclin-dependent kinase 1 (Homo sapiens, UniProt P06493); experiment: Inhibition of Cyclin-dependent kinase 1; method in brief: as §3
# Sequence of Cyclin-dependent kinase 1 (P06493 whole entry): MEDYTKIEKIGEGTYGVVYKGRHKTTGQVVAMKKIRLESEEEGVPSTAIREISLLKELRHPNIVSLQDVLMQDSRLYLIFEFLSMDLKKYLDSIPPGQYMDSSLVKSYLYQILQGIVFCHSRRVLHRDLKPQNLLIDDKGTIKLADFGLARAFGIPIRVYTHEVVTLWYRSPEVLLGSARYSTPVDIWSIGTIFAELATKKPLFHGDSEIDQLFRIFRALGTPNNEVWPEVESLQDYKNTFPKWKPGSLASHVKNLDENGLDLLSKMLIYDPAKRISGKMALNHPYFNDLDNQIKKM
# [24] = molecular target: Protein kinase C gamma type (Homo sapiens, UniProt P05129); experiment: Inhibition of Protein kinase C gamma (PKC-gamma)
# Method in brief: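 Recombinant human PKCα, PKCγ or PKCβII (5–10 mU) phosphorylating histone H1 (0.1 mg/mL) with 33P-ATP, total ATP 10 µM. Buffer 50 mM Hepes pH 7.4 with Triton X-100, CaCl2, Mg acetate, phosphatidylserine and diacylglycerol. Run 40 min at room temperature, stopped with phosphoric acid, then P30 filter counting. IC50 from 6–10 concentrations; ≥3 experiments in duplicate; ± SEM.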
# [25] = molecular target: Dual specificity mitogen-activated protein kinase kinase 7 (Homo sapiens) (UniProt O14733); experiment: Inhibition of human Mitogen activated protein kinase kinase 7 beta at 10 uM; parameters: scale not given: the % may be the effect or the level left; method in brief: as §1
# Sequence of Dual specificity mitogen-activated protein kinase kinase 7 (Homo sapiens) (O14733 whole entry): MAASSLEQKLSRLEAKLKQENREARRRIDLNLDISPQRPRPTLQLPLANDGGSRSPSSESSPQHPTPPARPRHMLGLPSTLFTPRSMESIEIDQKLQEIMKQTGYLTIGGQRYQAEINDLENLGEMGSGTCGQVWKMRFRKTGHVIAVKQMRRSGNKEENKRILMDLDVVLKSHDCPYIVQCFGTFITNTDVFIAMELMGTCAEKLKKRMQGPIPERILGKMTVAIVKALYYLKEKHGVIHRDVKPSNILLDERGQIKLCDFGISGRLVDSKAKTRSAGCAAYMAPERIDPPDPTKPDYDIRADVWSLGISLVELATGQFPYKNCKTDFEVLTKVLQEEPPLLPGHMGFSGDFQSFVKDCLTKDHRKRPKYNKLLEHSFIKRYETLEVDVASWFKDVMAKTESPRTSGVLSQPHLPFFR
# [26] = Inhibition of Casein Kinase I; parameters: species or system Rattus norvegicus; method in brief: as §3
# [27] = molecular target: Casein kinase II (Homo sapiens) (UniProt P67870+P68400+P19784); experiment: Inhibition of human Casein kinase II at 10 uM; assay type: protein-complex assay; parameters: scale not given: the % may be the effect or the level left; method in brief: as §1
# [28] = molecular target: Platelet-derived growth factor receptor alpha (Homo sapiens) (UniProt P16234); experiment: Inhibition of Platelet-derived growth factor receptor alpha at 10 uM; parameters: scale not given: the % may be the effect or the level left; method in brief: as §1
# [29] = molecular target: Mitogen-activated protein kinase 1 (Mus musculus) (UniProt P63085); experiment: Inhibition of mouse Mitogen-activated protein kinase 2 at 10 uM; parameters: scale not given: the % may be the effect or the level left; method in brief: as §2
# Sequence of Mitogen-activated protein kinase 1 (Mus musculus) (P63085 whole entry): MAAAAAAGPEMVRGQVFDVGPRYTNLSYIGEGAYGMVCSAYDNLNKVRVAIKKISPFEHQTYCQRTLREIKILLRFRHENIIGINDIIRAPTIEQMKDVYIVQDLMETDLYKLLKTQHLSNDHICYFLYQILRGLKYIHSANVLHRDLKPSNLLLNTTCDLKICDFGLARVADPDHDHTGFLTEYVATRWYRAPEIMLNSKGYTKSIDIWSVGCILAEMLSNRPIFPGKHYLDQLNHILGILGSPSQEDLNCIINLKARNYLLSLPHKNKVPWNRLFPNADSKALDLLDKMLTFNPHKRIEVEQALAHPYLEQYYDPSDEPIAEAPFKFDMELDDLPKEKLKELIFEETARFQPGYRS
# [30] = molecular target: Protein kinase C theta type (Homo sapiens, UniProt Q04759); experiment: Inhibition of Protein kinase C theta at 10 uM; parameters: scale not given: the % may be the effect or the level left; method in brief: as §1
# Sequence of Protein kinase C theta type (Q04759 whole entry, looked up): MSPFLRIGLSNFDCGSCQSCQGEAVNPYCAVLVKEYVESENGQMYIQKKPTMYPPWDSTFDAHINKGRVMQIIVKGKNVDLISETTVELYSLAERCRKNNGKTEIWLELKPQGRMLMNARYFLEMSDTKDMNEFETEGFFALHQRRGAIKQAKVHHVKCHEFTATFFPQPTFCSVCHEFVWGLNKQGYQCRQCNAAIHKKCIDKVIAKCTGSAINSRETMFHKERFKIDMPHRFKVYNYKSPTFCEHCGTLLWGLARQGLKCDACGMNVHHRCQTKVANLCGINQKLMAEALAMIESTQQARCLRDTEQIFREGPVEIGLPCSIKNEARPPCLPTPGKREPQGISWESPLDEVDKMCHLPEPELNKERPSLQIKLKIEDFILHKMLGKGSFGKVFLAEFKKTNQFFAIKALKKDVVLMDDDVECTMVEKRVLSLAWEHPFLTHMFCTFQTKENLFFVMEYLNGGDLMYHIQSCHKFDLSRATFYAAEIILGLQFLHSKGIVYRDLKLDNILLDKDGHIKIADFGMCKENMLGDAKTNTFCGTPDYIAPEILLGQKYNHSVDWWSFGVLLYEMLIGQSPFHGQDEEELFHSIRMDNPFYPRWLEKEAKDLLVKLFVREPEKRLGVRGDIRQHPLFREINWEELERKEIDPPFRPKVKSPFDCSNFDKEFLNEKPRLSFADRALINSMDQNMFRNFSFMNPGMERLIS
# [31] = molecular target: MAP kinase-activated protein kinase 5 (Homo sapiens) (UniProt Q8IW41); experiment: Inhibition of human Protein kinase PRAK at 10 uM; parameters: scale not given: the % may be the effect or the level left; method in brief: as §1
# [32] = molecular target: Dual specificity mitogen-activated protein kinase kinase 6 (Homo sapiens) (UniProt P52564); experiment: Inhibition of human Mitogen activated protein kinase kinase 6 at 10 uM; parameters: scale not given: the % may be the effect or the level left; method in brief: as §1
# Sequence of RAF proto-oncogene serine/threonine-protein kinase (Homo sapiens) (P04049 whole entry): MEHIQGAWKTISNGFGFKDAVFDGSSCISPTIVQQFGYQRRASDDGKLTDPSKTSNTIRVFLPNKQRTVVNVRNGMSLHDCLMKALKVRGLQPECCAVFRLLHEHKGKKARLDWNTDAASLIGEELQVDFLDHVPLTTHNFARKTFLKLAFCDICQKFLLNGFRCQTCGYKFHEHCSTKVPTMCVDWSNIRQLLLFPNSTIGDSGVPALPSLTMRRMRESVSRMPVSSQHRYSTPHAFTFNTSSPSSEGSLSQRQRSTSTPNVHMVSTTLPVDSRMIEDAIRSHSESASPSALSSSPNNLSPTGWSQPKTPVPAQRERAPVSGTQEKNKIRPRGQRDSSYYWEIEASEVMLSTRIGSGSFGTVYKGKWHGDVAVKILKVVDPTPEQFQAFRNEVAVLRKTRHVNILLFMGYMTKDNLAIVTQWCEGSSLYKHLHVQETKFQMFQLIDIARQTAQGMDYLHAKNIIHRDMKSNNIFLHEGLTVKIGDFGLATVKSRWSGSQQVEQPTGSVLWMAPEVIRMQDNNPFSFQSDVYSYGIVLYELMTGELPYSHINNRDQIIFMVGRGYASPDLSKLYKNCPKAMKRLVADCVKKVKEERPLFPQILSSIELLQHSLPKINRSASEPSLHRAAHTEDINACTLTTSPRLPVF
smiles,measurement,setting,value
O=C1NC(=O)C2=C1c1cn(c3ncccc13)CCOCCOCCOCCn1cc2c2cccnc21,Activity,[1],91%
same,Activity,[2],88%
same,EC50,[3],0.06 µM
same,Activity,[4],72%
same,Activity,[5],101%
same,Activity,[6],107%
same,IC50,[7],1.16 µM
same,Activity,[8],100%
same,IC50,[9],> 10 µM
same,Activity,[10],85%
same,Activity,[11],97%
same,Activity,[12],110%
same,Activity,[13],90%
same,Activity,[14],61%
same,Activity,[15],99%
same,Activity,[16],82%
same,Activity,[17],67%
same,Activity,Saccharomyces cerevisiae,84%
same,Activity,[18],92%
same,Activity,[19],84%
same,Activity,[20],76%
same,Activity,[21],67%
same,Activity,Bos taurus,88%
same,Activity,[22],97%
same,IC50,[23],> 10 µM
same,IC50,[24],> 10 µM
same,Activity,[25],129%
same,IC50,[26],> 10 µM
same,Activity,[27],105%
same,Activity,[28],130%
same,Activity,[29],85%
same,Activity,[30],71%
same,Activity,[31],88%
same,Activity,[32],87%
O=C1NC(=O)C2=C1c1cn(c3ncccc13)CCOCCOCCOCCOCCn1cc2c2cccnc21,Activity,[1],97%
same,Activity,[2],99%
same,EC50,[3],0.39 µM
same,Activity,[4],97%
same,Activity,[5],102%
same,Activity,[6],97%
same,IC50,[7],> 10 µM
same,Activity,[8],98%
same,IC50,[9],> 10 µM
same,Activity,[10],86%
same,Activity,[11],97%
same,Activity,[12],107%
same,Activity,[13],94%
same,Activity,[14],89%
same,Activity,[15],92%
same,Activity,[16],105%
same,Activity,[17],72%
same,Activity,Saccharomyces cerevisiae,89%
same,Activity,[18],95%
same,Activity,[19],88%
same,Activity,[20],97%
same,Activity,[21],100%
same,Activity,Bos taurus,94%
same,Activity,[22],102%
same,IC50,[23],> 10 µM
same,IC50,[24],> 10 µM
same,Activity,[25],132%
same,IC50,[26],> 10 µM
same,Activity,[27],102%
same,Activity,[28],112%
same,Activity,[29],88%
same,Activity,[30],88%
same,Activity,[31],102%
same,Activity,[32],85%
